From ChEMBL document CHEMBL4689842, “EUbOPEN Chemogenomics Library wave 1” (2021)

Tested on: HEK-293T
Assay: Multiplex assay against HEK293T;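 as to Population Tubulin-Different-Phenotype (%): share of the cells with healthy nuclei that show this phenotype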
Assay type: toxicity, cell-based
Settings: human
Outline: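 Tubulin, mitochondrial-mass and membrane-permeability phenotypes are per cents of healthy-nucleus cells. Cells were gated by CellPathfinder machine learning into Hoechst high-intensity objects or normal cells, normal cells into healthy, pyknosed or fragmented nuclei, and pyknosed cells into mitotic or apoptotic. Before that, live cells stained at seeding with Hoechst33342, BioTracker Green Microtubule Cytoskeleton Dye, MitoTracker Red and Annexin V Alexa Fluor 680 were imaged on a CQ1 microscope at 37°C and 5% CO2 after compound addition.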

[1] = 12 h, 1 µM, compound concentration 1 uM, replicate 1
[2] = 12 h, 1 µM, compound concentration 1 uM, replicate 2
[3] = 12 h, 10 µM, compound concentration 10 uM, replicate 1
[4] = 12 h, 10 µM, compound concentration 10 uM, replicate 2
[5] = 24 h, 1 µM, compound concentration 1 uM, replicate 1
[6] = 24 h, 1 µM, compound concentration 1 uM, replicate 2
[7] = 24 h, 10 µM, compound concentration 10 uM, replicate 1
[8] = 24 h, 10 µM, compound concentration 10 uM, replicate 2
[9] = 48 h, 1 µM, compound concentration 1 uM, replicate 1
[10] = 48 h, 1 µM, compound concentration 1 uM, replicate 2
[11] = 48 h, 10 µM, compound concentration 10 uM, replicate 1
[12] = 48 h, 10 µM, compound concentration 10 uM, replicate 2

SMILES: CNC(=O)Nc1ccc(-c2nc(N3CC4CCC(C3)O4)c3cnn(C4CCC5(CC4)OCCO5)c3n2)cc1
- Population Apoptotic (%) [1]: 55%
- Population Fragmented Nuclei (%) [1]: 24%
- Population Healthy Nuclei (%) [1]: 6%
- Population Hoechst High Intensity Objects (%) [1]: 20%
- Population Membrane Permeable-Phenotype (%) [1]: 0%
- Population Mitochondria Different-Phenotype (%) [1]: 75%
- Population Mitotic Cells (%) [1]: 44%
- Population Normal (%) [1]: 79%
- Population Pyknosed Nuclei (%) [1]: 68%
- Population Tubulin-Different-Phenotype (%) [1]: 50%
- Total Cell Count [1]: 149
- Population Apoptotic (%) [2]: 23%
- Population Fragmented Nuclei (%) [2]: 9%
- Population Healthy Nuclei (%) [2]: 26%
- Population Hoechst High Intensity Objects (%) [2]: 10%
- Population Membrane Permeable-Phenotype (%) [2]: 8%
- Population Mitochondria Different-Phenotype (%) [2]: 32%
- Population Mitotic Cells (%) [2]: 76%
- Population Normal (%) [2]: 89%
- Population Pyknosed Nuclei (%) [2]: 64%
- Population Tubulin-Different-Phenotype (%) [2]: 24%
- Total Cell Count [2]: 155
- Population Apoptotic (%) [3]: 76%
- Population Fragmented Nuclei (%) [3]: 18%
- Population Healthy Nuclei (%) [3]: 7%
- Population Hoechst High Intensity Objects (%) [3]: 26%
- Population Membrane Permeable-Phenotype (%) [3]: 11%
- Population Mitochondria Different-Phenotype (%) [3]: 88%
- Population Mitotic Cells (%) [3]: 23%
- Population Normal (%) [3]: 73%
- Population Pyknosed Nuclei (%) [3]: 73%
- Population Tubulin-Different-Phenotype (%) [3]: 88%
- Total Cell Count [3]: 167
- Population Apoptotic (%) [4]: 56%
- Population Fragmented Nuclei (%) [4]: 8%
- Population Healthy Nuclei (%) [4]: 8%
- Population Hoechst High Intensity Objects (%) [4]: 7%
- Population Membrane Permeable-Phenotype (%) [4]: 6%
- Population Mitochondria Different-Phenotype (%) [4]: 100%
- Population Mitotic Cells (%) [4]: 43%
- Population Normal (%) [4]: 92%
- Population Pyknosed Nuclei (%) [4]: 82%
- Population Tubulin-Different-Phenotype (%) [4]: 100%
- Total Cell Count [4]: 182
- Population Apoptotic (%) [5]: 68%
- Population Fragmented Nuclei (%) [5]: 32%
- Population Healthy Nuclei (%) [5]: 5%
- Population Hoechst High Intensity Objects (%) [5]: 29%
- Population Membrane Permeable-Phenotype (%) [5]: 16%
- Population Mitochondria Different-Phenotype (%) [5]: 66%
- Population Mitotic Cells (%) [5]: 31%
- Population Normal (%) [5]: 70%
- Population Pyknosed Nuclei (%) [5]: 61%
- Population Tubulin-Different-Phenotype (%) [5]: 16%
- Total Cell Count [5]: 151
- Population Apoptotic (%) [6]: 21%
- Population Fragmented Nuclei (%) [6]: 12%
- Population Healthy Nuclei (%) [6]: 34%
- Population Hoechst High Intensity Objects (%) [6]: 10%
- Population Membrane Permeable-Phenotype (%) [6]: 8%
- Population Mitochondria Different-Phenotype (%) [6]: 35%
- Population Mitotic Cells (%) [6]: 78%
- Population Normal (%) [6]: 89%
- Population Pyknosed Nuclei (%) [6]: 53%
- Population Tubulin-Different-Phenotype (%) [6]: 20%
- Total Cell Count [6]: 158
- Population Apoptotic (%) [7]: 81%
- Population Fragmented Nuclei (%) [7]: 23%
- Population Healthy Nuclei (%) [7]: 3%
- Population Hoechst High Intensity Objects (%) [7]: 27%
- Population Membrane Permeable-Phenotype (%) [7]: 25%
- Population Mitochondria Different-Phenotype (%) [7]: 75%
- Population Mitotic Cells (%) [7]: 18%
- Population Normal (%) [7]: 72%
- Population Pyknosed Nuclei (%) [7]: 73%
- Population Tubulin-Different-Phenotype (%) [7]: 75%
- Total Cell Count [7]: 165
- Population Apoptotic (%) [8]: 68%
- Population Fragmented Nuclei (%) [8]: 10%
- Population Healthy Nuclei (%) [8]: 17%
- Population Hoechst High Intensity Objects (%) [8]: 11%
- Population Membrane Permeable-Phenotype (%) [8]: 17%
- Population Mitochondria Different-Phenotype (%) [8]: 85%
- Population Mitotic Cells (%) [8]: 31%
- Population Normal (%) [8]: 88%
- Population Pyknosed Nuclei (%) [8]: 72%
- Population Tubulin-Different-Phenotype (%) [8]: 96%
- Total Cell Count [8]: 182
- Population Apoptotic (%) [9]: 62%
- Population Fragmented Nuclei (%) [9]: 46%
- Population Healthy Nuclei (%) [9]: 3%
- Population Hoechst High Intensity Objects (%) [9]: 33%
- Population Membrane Permeable-Phenotype (%) [9]: 0%
- Population Mitochondria Different-Phenotype (%) [9]: 66%
- Population Mitotic Cells (%) [9]: 37%
- Population Normal (%) [9]: 66%
- Population Pyknosed Nuclei (%) [9]: 50%
- Population Tubulin-Different-Phenotype (%) [9]: 33%
- Total Cell Count [9]: 144
- Population Apoptotic (%) [10]: 34%
- Population Fragmented Nuclei (%) [10]: 13%
- Population Healthy Nuclei (%) [10]: 46%
- Population Hoechst High Intensity Objects (%) [10]: 11%
- Population Membrane Permeable-Phenotype (%) [10]: 1%
- Population Mitochondria Different-Phenotype (%) [10]: 50%
- Population Mitotic Cells (%) [10]: 65%
- Population Normal (%) [10]: 88%
- Population Pyknosed Nuclei (%) [10]: 40%
- Population Tubulin-Different-Phenotype (%) [10]: 61%
- Total Cell Count [10]: 138
- Population Apoptotic (%) [11]: 84%
- Population Fragmented Nuclei (%) [11]: 35%
- Population Healthy Nuclei (%) [11]: 8%
- Population Hoechst High Intensity Objects (%) [11]: 23%
- Population Membrane Permeable-Phenotype (%) [11]: 11%
- Population Mitochondria Different-Phenotype (%) [11]: 100%
- Population Mitotic Cells (%) [11]: 15%
- Population Normal (%) [11]: 76%
- Population Pyknosed Nuclei (%) [11]: 56%
- Population Tubulin-Different-Phenotype (%) [11]: 100%
- Total Cell Count [11]: 146
- Population Apoptotic (%) [12]: 65%
- Population Fragmented Nuclei (%) [12]: 8%
- Population Healthy Nuclei (%) [12]: 40%
- Population Hoechst High Intensity Objects (%) [12]: 8%
- Population Membrane Permeable-Phenotype (%) [12]: 1%
- Population Mitochondria Different-Phenotype (%) [12]: 83%
- Population Mitotic Cells (%) [12]: 34%
- Population Normal (%) [12]: 91%
- Population Pyknosed Nuclei (%) [12]: 51%
- Population Tubulin-Different-Phenotype (%) [12]: 90%
- Total Cell Count [12]: 181
